From PubChem BioAssay AID624038 (The Scripps Research Institute Molecular Screening Center, 2012)
The campaign covered roughly 360,000 compounds. About 1,100 (0.31%) were called active. For the sample, actives were picked, then their nearest neighbours and some compounds at random. Values without a mark were called inactive.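 The calls were made as follows: active = activation above the run cutoff, the mean activation of all test compounds plus 3 SD (cut at about 18% in these data); inactive = the rest.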

What follows are compounds tested against Muscarinic acetylcholine receptor M5 (Homo sapiens) (UniProt P08912) (assay: human M5 muscarinic receptor positive allosteric modulators, primary screen, CHO-K1 cells, Fluo-8 calcium fluorescence (AID 624038)). Conditions: CHO-K1 hM5, Fluo-8 calcium, ACh EC20 PAM; at 3 µM; stronger effect = higher value; 0% = ACh EC20, 100% = ACh EC100.
Chain of Muscarinic acetylcholine receptor M5 (Homo sapiens) (P08912 whole entry, looked up): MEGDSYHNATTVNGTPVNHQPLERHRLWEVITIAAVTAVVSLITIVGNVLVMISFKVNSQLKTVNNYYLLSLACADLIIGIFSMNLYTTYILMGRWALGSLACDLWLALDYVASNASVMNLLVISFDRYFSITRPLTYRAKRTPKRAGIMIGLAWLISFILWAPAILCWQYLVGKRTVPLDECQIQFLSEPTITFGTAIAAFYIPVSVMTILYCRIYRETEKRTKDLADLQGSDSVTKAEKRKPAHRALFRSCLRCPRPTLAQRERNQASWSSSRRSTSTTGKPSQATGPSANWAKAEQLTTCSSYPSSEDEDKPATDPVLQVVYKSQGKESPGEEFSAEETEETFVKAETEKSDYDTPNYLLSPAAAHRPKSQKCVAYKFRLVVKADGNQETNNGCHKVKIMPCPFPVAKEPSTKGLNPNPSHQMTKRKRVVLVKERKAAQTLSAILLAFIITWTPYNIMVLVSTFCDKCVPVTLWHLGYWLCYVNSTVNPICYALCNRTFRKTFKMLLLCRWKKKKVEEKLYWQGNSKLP
Method in brief: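 system = human M5 receptor in CHO-K1 cells | compound = one concentration, 3 µM final (nominal) | schedule = Post-acetylcholine fluorescence recording 140 s | signal = Fluo-8 calcium dye fluorescence, kinetic read | benchmarks = low control EC20 acetylcholine (0%), high control EC100 acetylcholine (100%) | repeats = singlicate, one well per test compound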
In the case of `Cc1cc(-n2cnc(-c3cn(C)nc3C)n2)no1`, the activation is reported as -0.03%.
In the case of `CCOC(=O)C1CCN(Cc2ccc(-c3ccccc3)cc2)CC1`, the activation is reported as -6.76%.
In the case of `Cc1ccc(-c2cccc([C@H]3[C@@H]4C=CC[C@@H](C)[C@@H]4C(=O)N3Cc3ccccc3)c2)cc1`, the activation is reported as -3.69%.
`CCN(C[C@H]1N[C@@](CC)(C(=O)OC)[C@H]2C(=O)N(C)C(=O)[C@@H]12)C(=O)Nc1ccc(F)cc1` showed an activation of -0.26%.
For `CC(NC(=O)C(=O)Nc1nccs1)c1ccccc1` (centres undefined), the activation was 20.9% (active).
`CCN1CCN(C(=O)C2CCCN(S(=O)(=O)c3ccc(OC)c(OC)c3)C2)CC1` (centres undefined) showed an activation of -3.07%.
`Cc1nn(Cc2ccc(Cl)c(Cl)c2)c(C)c1NC(=O)c1cc(C2CC2)on1` showed an activation of -11.4%.
With `O=C(CNc1cccc(S(=O)(=O)N2CCCCC2)c1)Nc1ccccc1F` the activation was 2.99%.
With `COc1ccc(Br)cc1CN1CCN(C(=O)c2cccc(OC)c2OC)CC1` the activation was 2.23%.
For `CCOC(=O)/C(=N\Nc1ccccc1Cl)N(C)C1CCS(=O)(=O)C1` (centres undefined), the activation was -8.17%.
For `COCCNC(=O)C1CCN(C(=O)C2CC(=O)N(c3ccc(C)cc3)C2)CC1` (centres undefined), the activation was 19.9% (active).
`Oc1c(C(c2cccs2)N2CCN(c3ccc(F)cc3)CC2)sc2ncnn12` (centres undefined) was tested, and the activation was -5.38%.
`CCCC(C)NC(=O)C1CCN(C(=O)C2CC(=O)N(c3ccc(C)cc3)C2)CC1` (centres undefined) gave an activation of 1.21%.
`COc1cccc(N(CC(=O)NC2CCCCCC2)S(=O)(=O)c2ccccc2)c1` gave an activation of -3.45%.
`CCNc1nc(NCC)nc(N(C)n2cnnc2)n1` gave an activation of 1.44%.
`CCC(C)(C)n1nnnc1C(c1ccc(OC)c(OC)c1)N1CCN(C(=O)c2ccco2)CC1` (centres undefined) was tested, and the activation was 4.04%.
For `COc1cc(C2C3=C(CCCC3=O)OC3=C2C(=O)CCC3)ccc1OCC(=O)Nc1ccccc1`, the activation was -5.18%.
In the case of `O=C(CCN1C(=O)[C@@H]2Cc3ccccc3CN2C1=O)NCc1ccccc1`, the activation is reported as 21.5% (active).
`CCOc1ccc(S(=O)(=O)N2CCCC(C(=O)N3CCC(C(N)=O)CC3)C2)cc1Cl` (centres undefined) showed an activation of 5.31%.
Compound `O=C(CCn1c(=O)oc2ccccc21)Nc1ccon1` has an activation of 3.01%.
`Cc1ccc2[nH]c(=O)c(CN(C)S(=O)(=O)c3cccc4nonc34)cc2c1` gave an activation of 4.24%.
`Cc1nn(Cc2ccc(F)cc2)c(C)c1NC(=O)c1cccnc1Cl` was tested, and the activation was 24.4% (active).
`CCCCNC(=O)N(O)C1N(/N=C/c2ccccc2O)C(=S)SC1(C)C` (centres undefined) showed an activation of -0.6%.
`CC(=O)N1CC[n+]2c(-c3ccc([N+](=O)[O-])cc3)csc21` was tested, and the activation was 20% (active).
Work on `COC(=O)Cc1nc2c(N)nc(N)nc2[nH]c1=O` yielded an activation of 5.33%.
For `COc1ccc(OCc2cccc(C(=O)N3CCCC3)c2)cc1`, the activation was 19.1% (active).
`CC(C)Cn1c(=O)c2ccccc2n2c(CCC(=O)NCc3ccccn3)nnc12` showed an activation of -4.54%.
In the case of `O=C(CNC(=O)COc1ccccc1)NCCc1ccccn1`, the activation is reported as -11%.
Work on `CCOC(=O)C1=C(C)OC(N)=C(C#N)C1c1cncc(-c2ccc(F)cc2)c1` (centres undefined) yielded an activation of -7.72%.
`CN(C(=O)COC(=O)c1cc(-c2ccco2)nc2ccccc12)C1CCS(=O)(=O)C1` (centres undefined) was tested, and the activation was 2.3%.
For `CCCCNC(=O)c1ccccc1NC(=O)C1=C(C)OCCS1`, the activation was -4.46%.
For `CCC1CCCCN1CCNC(=O)c1[nH]c(C)c(C(C)=O)c1C` (centres undefined), the activation was 20.7% (active).
With `CCc1nnc(NS(=O)(=O)c2ccc(NC(=O)c3cccc(OC(F)(F)C(F)F)c3)cc2)s1` the activation was 18.4% (active).
`Cc1c(C(=O)NCC2CC2)sc(=O)n1Cc1cccc(F)c1` was tested, and the activation was 2.84%.
`O=C(Nc1cccc(C(=O)O)c1)/C(=C\c1ccccc1)NC(=O)c1ccc(Br)o1` showed an activation of -2.27%.
With `CSc1ncc(Sc2ccccc2)c(C(=O)O)n1` the activation was 23.2% (active).
Compound `Cc1ccc(S(=O)(=O)N(Cc2ccccc2)c2ccccn2)cc1[N+](=O)[O-]` has an activation of -10.1%.
Compound `COCCNC(=O)C1CCCN(Cc2ccccc2Cl)CC1` (centres undefined) has an activation of 0.83%.
`Cc1cc(C)n(-c2ccc3nncn3n2)n1` gave an activation of 0.99%.
In the case of `Cc1cc(C)cc(NC(=O)N2CCC(NC(=O)c3ccc(F)cc3)CC2)c1`, the activation is reported as 18.7% (active).
Compound `C=CCN1C(=O)C(O)(CC(=O)c2ccc(Cl)cc2)c2ccccc21` (centres undefined) has an activation of 12.2%.
Work on `Cc1ccc2nc3c(cc(C(=O)NCCc4ccccc4)c(=N)n3CC3CCCO3)c(=O)n2c1` (centres undefined) yielded an activation of 2.81%.
In the case of `Cc1ccc(-c2nnc(CN3CCN(C)CC3)o2)cc1`, the activation is reported as 5.27%.
With `Cc1ccc(C)c(-n2c(SCC(=O)O)nc3sc4c(c3c2=O)CCCC4)c1` the activation was 20.4% (active).
In the case of `CCN(CC)C(=O)CN(c1cccc(OC)c1)S(=O)(=O)c1ccc(C)cc1`, the activation is reported as 24% (active).
`Cc1ccc(Br)c(NS(=O)(=O)c2cccc(C(=O)N3CCNC(=O)C3)c2)c1` was tested, and the activation was -1.57%.
`Cc1ccc(CNC(=O)CCN2C(=O)[C@@H]3Cc4ccccc4CN3C2=O)cc1` was tested, and the activation was -3.61%.
With `O=C(NNc1nc(N2CCCC2)nc(N2CCCC2)n1)c1ccccc1` the activation was 6.43%.
`Cc1ncn(C23CC4CC(CC(O)(C4)C2)C3)n1` was tested, and the activation was 19.2% (active).
Work on `Cc1cc(C)nc(-n2nc(C)cc2NC(=O)c2ccc(F)cc2F)n1` yielded an activation of 3.36%.
`CCOC(=O)c1cnc2c(c(C)nn2CC)c1Cl` showed an activation of 0.72%.
`O=C(NC1=NCCS1)c1ccc(Cl)s1` was tested, and the activation was 2.85%.
For `Cc1cc(C)n(Cc2cnc(N3CCOCC3)s2)n1`, the activation was -0.72%.
In the case of `CC(C)Cn1cc(-c2cncc3nccn23)cn1`, the activation is reported as -3.57%.
`COc1ccccc1C(=O)Nc1ccc(OCC(=O)N2CCCCC2)cc1` gave an activation of 1%.
`O=C(NCc1nnc(SCC(=O)N2CCCc3ccccc32)o1)c1ccccc1F` was tested, and the activation was 22.5% (active).
Compound `COc1ccccc1-c1n[nH]nc1C1=CC(=O)CC(C)(C)C1` has an activation of -0.48%.
`Cc1ccc(OCC(=O)N2CCN(S(=O)(=O)c3ccc(Cl)s3)CC2)cc1C` showed an activation of 6.01%.
Compound `Cc1ccc(C2SCC(=O)N2c2ccccc2)cc1` (centres undefined) has an activation of 13.5%.
Work on `CCOC(=O)C1CCCN(C(=O)c2ccc(N(C)C)cc2)CC1` (centres undefined) yielded an activation of -2.3%.
`CCOC(=O)C1CCCN(C(=O)c2ccc(C)c(F)c2)CC1` (centres undefined) was tested, and the activation was 0.17%.
In the case of `CN(C)c1ccc(/C=N/NC(=O)c2ccc(Cn3cc(Br)cn3)o2)cc1`, the activation is reported as -6.88%.
Work on `O=C(Nc1cc(S(=O)(=O)N2CCOCC2)ccc1OCC(F)(F)F)c1ccc(N2CCCC2=O)cc1` yielded an activation of -1.35%.
`CCCCN(CC)CCNC(=O)c1[nH]c(C)c(C(C)=O)c1C` gave an activation of -11.2%.
`CC(=O)c1c(C)[nH]c(C(=O)NCCCN2CCCC2)c1C` was tested, and the activation was 18.1% (active).
For `O=S(=O)(NCCc1ccccc1)c1ccccc1`, the activation was 20.4% (active).
With `CCOC(=O)[C@H]1Nc2ccc(Cl)cc2[C@@H]2[C@H]1C1CC(c3ccccc31)N2C(=O)OCc1ccccc1` (some centres undefined) the activation was -15.8%.
`Cc1ccc(NC(=O)CSc2nnc(CNC(=O)c3ccccc3F)o2)cc1` was tested, and the activation was 0.28%.
In the case of `CCOC(=O)c1c(NC(=O)c2cccs2)sc(C)c1C`, the activation is reported as 27.8% (active).
`CC(=O)N1c2ccc(S(=O)(=O)N3CCC(C(=O)NC4CCCCC4C)CC3)cc2CC1C` (centres undefined) showed an activation of -5.55%.
For `CCn1ccnc1CN(C)C(=O)c1ccc2nc(Cc3ccc(OC)cc3)oc2c1`, the activation was -3.69%.
In the case of `CCCCn1nc(C(=O)OCC(=O)Nc2sccc2C(N)=O)c2ccccc2c1=O`, the activation is reported as -5.8%.
`CCOC(=O)c1cnc(-n2nc(C)cc2C)nc1-n1nc(C)cc1C` was tested, and the activation was 37.3% (active).
`Cc1nc2sc(C(c3ccco3)N3CCOCC3)c(O)n2n1` (centres undefined) was tested, and the activation was 20.1% (active).
In the case of `Cc1nc(Nc2ccccc2C)c2cnn(C)c2n1`, the activation is reported as -2.69%.
In the case of `CCOC(=O)CNC(=O)/C=C/c1c(Cl)cccc1Cl`, the activation is reported as 20.4% (active).
Compound `COc1cccc(N(CC(=O)N2CCc3ccccc3C2)S(C)(=O)=O)c1` has an activation of -6.56%.
In the case of `Cc1cccc(N(C(=O)Cc2cccs2)C(C(=O)NC2CCCC2)c2ccsc2)c1` (centres undefined), the activation is reported as -1.6%.
`CC(C)CN(C(=O)CSc1nncn1C)C1CCS(=O)(=O)C1` (centres undefined) gave an activation of 11.7%.
Work on `O=C(CN1C(=O)NC(Cc2ccccc2)(Cc2ccccc2)C1=O)NCC1CCCCC1` yielded an activation of -4.45%.
`CC(C)(C)C1CCC(OC(=O)CCC(=O)Nc2ccccc2)CC1` (centres undefined) was tested, and the activation was -2.13%.
`O=C(c1ccco1)N1CCN(CCOc2ccccc2)CC1` showed an activation of 2.94%.
Work on `COCCCNCC(=O)Nc1sc(C)c(C)c1C(=O)OC` yielded an activation of 12.8%.
With `O=C(NCc1ccco1)c1cccc(-c2ccc3nncn3c2)c1` the activation was -4.68%.
Compound `CCOC(=O)C(C)N(c1ccccc1Cl)S(C)(=O)=O` (centres undefined) has an activation of 4.74%.
With `C=CCOC(=O)c1ccccc1C(=O)OCC=C` the activation was 0.16%.
`C=CC[C@@H](CC(=O)N[C@@H](CO)Cc1ccccc1)C(=O)N[C@H](COC(=O)[C@H](CC=C)CC(=O)OC(C)(C)C)Cc1ccccc1` showed an activation of 12.5%.
In the case of `CCOc1ccc(C(=O)NC2CCN(C(=O)Nc3ccccc3OC)CC2)cc1`, the activation is reported as 19.6% (active).
`O=C(COc1ccc(Cl)cc1)NCCS(=O)(=O)N1CCN(c2ccc(F)cc2)CC1` was tested, and the activation was -8.06%.
`O=C(NCc1ccccc1)C1c2ccccc2OCC(=O)N1C1CC1` (centres undefined) was tested, and the activation was 6.75%.
For `O=C(COC(=O)c1ccco1)Nc1ccc(Cl)cn1`, the activation was 4.61%.
For `CCCCCCN1CCN(C2CN(Cc3cn(CCCCCC)nn3)S(=O)(=O)C2)CC1` (centres undefined), the activation was 0.04%.
In the case of `O=C(/C=C/c1c(Cl)cccc1Cl)NCc1ccccc1`, the activation is reported as 0.05%.
For `CC(C)(C)OC(=O)C[C@@H]1C/C=C\C[C@H](CC(=O)N[C@@H](CO)Cc2ccccc2)C(=O)N[C@H](Cc2ccccc2)COC1=O`, the activation was -0.44%.
